For 46 molecules, inhibition results are on record in ChEMBL document CHEMBL1142961, “Novel selective inhibitors of the zinc plasmodial aminopeptidase PfA-M1 as potential antimalarial agents” (J Med Chem, 2007).

The target of experiment [1] is T1, Aminopeptidase N (Plasmodium falciparum FcB1/Columbia) (UniProt O96935).
T1 sequence (whole entry): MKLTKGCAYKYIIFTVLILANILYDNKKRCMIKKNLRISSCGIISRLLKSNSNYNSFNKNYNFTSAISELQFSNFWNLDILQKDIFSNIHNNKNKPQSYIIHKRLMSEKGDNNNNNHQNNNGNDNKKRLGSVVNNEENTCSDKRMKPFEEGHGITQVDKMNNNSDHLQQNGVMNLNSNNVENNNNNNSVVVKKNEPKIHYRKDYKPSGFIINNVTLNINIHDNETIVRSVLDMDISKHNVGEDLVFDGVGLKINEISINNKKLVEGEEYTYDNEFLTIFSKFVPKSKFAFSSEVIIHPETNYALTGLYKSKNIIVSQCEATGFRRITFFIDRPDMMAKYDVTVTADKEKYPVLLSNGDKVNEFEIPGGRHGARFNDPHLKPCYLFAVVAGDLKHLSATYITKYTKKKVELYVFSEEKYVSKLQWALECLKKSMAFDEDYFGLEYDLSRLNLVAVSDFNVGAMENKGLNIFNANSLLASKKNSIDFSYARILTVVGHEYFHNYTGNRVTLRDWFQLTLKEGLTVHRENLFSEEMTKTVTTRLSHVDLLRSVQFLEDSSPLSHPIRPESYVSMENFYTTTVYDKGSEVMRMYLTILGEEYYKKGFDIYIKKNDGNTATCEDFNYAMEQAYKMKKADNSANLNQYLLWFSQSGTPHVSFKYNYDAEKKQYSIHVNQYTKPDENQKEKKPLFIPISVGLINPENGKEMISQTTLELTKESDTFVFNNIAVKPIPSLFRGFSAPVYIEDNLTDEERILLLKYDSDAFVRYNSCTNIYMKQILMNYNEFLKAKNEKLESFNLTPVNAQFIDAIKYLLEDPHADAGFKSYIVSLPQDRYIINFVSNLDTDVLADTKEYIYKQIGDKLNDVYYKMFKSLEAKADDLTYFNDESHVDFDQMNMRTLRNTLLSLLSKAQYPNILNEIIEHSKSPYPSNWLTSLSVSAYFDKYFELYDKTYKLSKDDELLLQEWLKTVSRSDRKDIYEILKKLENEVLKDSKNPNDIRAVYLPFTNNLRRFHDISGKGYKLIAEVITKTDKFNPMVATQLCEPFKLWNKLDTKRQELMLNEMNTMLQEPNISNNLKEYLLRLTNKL
The experiment is described as follows: Inhibition of Plasmodium falciparum FcB1 M1 aminopeptidase at 10 uM. An outline of the steps:
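Native enzyme purified from P. falciparum FcB1, diluted 10-fold in 25 mM Tris-HCl pH 7.4. Preincubated with inhibitor for 10 min at room temperature, then Leu-pNA substrate added (0.3 mM stock, Km 0.099 mM). Kinetics followed at 405 nm at room temperature. Initial velocities normalized to a no-inhibitor control. Single-point screen at 10 µM; IC50 from velocity versus inhibitor concentration curves. Bestatin used as reference.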

Experiment [2] addresses T2, Aminopeptidase N (Sus scrofa) (UniProt P15145).
T2 sequence (whole entry): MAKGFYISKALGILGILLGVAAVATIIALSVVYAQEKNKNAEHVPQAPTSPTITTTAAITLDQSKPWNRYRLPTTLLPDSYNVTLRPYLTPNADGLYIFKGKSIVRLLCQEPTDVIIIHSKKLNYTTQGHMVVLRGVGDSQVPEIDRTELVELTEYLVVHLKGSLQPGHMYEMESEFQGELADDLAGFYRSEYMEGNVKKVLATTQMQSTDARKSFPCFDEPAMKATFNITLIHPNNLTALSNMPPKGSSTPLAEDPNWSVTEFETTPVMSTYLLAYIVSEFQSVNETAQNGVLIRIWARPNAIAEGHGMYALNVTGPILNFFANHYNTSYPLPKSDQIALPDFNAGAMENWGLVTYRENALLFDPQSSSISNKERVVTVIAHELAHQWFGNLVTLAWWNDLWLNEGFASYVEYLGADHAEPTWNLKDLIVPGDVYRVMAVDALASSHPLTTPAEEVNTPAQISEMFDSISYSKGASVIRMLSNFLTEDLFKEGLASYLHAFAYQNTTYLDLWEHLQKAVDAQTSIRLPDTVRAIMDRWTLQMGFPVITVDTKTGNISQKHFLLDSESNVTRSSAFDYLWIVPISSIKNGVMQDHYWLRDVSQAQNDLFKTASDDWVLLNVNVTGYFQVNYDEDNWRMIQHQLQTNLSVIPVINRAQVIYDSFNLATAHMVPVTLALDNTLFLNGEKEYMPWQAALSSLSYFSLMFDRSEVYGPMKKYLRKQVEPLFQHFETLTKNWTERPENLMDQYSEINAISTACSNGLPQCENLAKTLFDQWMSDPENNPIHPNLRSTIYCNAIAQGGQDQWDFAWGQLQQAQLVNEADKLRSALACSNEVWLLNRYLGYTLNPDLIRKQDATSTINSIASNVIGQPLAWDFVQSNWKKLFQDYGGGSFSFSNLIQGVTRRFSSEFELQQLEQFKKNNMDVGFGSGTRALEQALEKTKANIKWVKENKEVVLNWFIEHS
Briefly: Inhibition of pig kidney microsomal APN at 10 uM. In outline: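 Porcine kidney microsomal APN (ammonium sulfate suspension) diluted 600-fold in 25 mM Tris-HCl pH 7.4. Preincubated with inhibitor for 10 min at room temperature, then Leu-pNA added (0.3 mM stock). Hydrolysis followed at 405 nm at room temperature. Rates normalized to a no-inhibitor control. Single point at 10 µM; IC50 from concentration-velocity curves. Bestatin used as reference.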

Take `COc1cccc(CC(C(=O)NO)C(=O)NCc2cccc(Oc3ccccc3)c2)c1` (configuration not stated): the inhibition in experiment [1] is 68%; in experiment [2], 69%.

As to `O=C(NO)C(Cc1cccc(Oc2ccccc2)c1)C(=O)N(CCc1ccccc1)Cc1ccccc1` (configuration not stated), the inhibition in experiment [1] is 38%; in experiment [2], 67%.

On to `O=C(NO)C(Cc1cccc(Oc2ccccc2)c1)C(=O)NCCNc1cccc2ccccc12` (configuration not stated), for which the inhibition in experiment [1] was 66%; in experiment [2], 78%.

With `O=C(CC(=O)N(CCc1ccccc1)Cc1ccccc1)NO`, the results for the inhibition in experiment [1] and in experiment [2] were 5% and 32%, respectively.

`O=C(NO)C(Cc1ccccc1)C(=O)N1CCC2(CCNc3ccccc3O2)CC1` (configuration not stated): the inhibition is 7% in experiment [1] and 32% in experiment [2].

Turning to `O=C(NO)C(Cc1cccc(Oc2ccccc2)c1)C(=O)N1CCN(Cc2ccccc2)CC1` (configuration not stated), the inhibition in experiment [1] worked out at 84%; in experiment [2] it was 47%.

For the molecule `O=C(NO)C(Cc1ccccc1)C(=O)NC1CCN(Cc2ccccc2)CC1` (configuration not stated), the inhibition in experiment [1] came out at 3%; in experiment [2], 21%.

For the molecule `O=C(CC(=O)N1CCN(Cc2ccc3c(c2)OCO3)CC1)NO`, the inhibition in experiment [1] came out at 7%; in experiment [2], 11%.

Take `CC(C)CC(C(=O)NO)C(=O)N1CCN(c2ccccc2)CC1` (configuration not stated): the inhibition is 38% in experiment [1] and 103% in experiment [2].

`Cc1ccccc1CNC(=O)CC(=O)NO`: the results for the inhibition in experiment [1] and in experiment [2] were 32% and 17%, respectively.

With `CN(CCCNC(=O)CC(=O)NO)c1ccccc1`, the inhibition in experiment [1] amounted to 22%; in experiment [2], 32%.

Consider `O=C(CC(=O)NCc1cccc(-c2ccccc2)c1)NO`, for which the inhibition was 28% in experiment [1] and 66% in experiment [2].

On to `CC(C)CC(C(=O)NO)C(=O)N(C)CCCCc1ccccc1` (configuration not stated), for which the inhibition in experiment [1] was 2%; in experiment [2], 20%.

In the case of `NC(C(=O)NO)C(=O)NCCc1ccccc1` (configuration not stated), the values for the inhibition in experiment [1] and in experiment [2] were -8% and 25%, respectively.

Turning to `CC(C)CC(C(=O)NO)C(=O)NC1Cc2ccccc2C1` (configuration not stated), the inhibition in experiment [1] was found to be 61%; in experiment [2], 93%.

Take `NC(C(=O)NO)C(=O)NC1CCN(Cc2ccccc2)CC1` (configuration not stated): the inhibition in experiment [1] is -4%; in experiment [2] it was 25%.

For `O=C(CC(=O)NC1Cc2ccccc2C1)NO`, the values for the inhibition in experiment [1] and in experiment [2] were -2% and 12%, respectively.

With `Cc1ccccc1CNC(=O)C(Cc1cccc(Oc2ccccc2)c1)C(=O)NO` (configuration not stated), the results for the inhibition in experiment [1] and in experiment [2] were 99% and 86%, respectively.

With `O=C(CC(=O)NCCC(c1ccccc1)c1ccccc1)NO`, the results for the inhibition in experiment [1] and in experiment [2] were 50% and 87%, respectively.

As to `CN(CCCCc1ccccc1)C(=O)C(Cc1cccc(Oc2ccccc2)c1)C(=O)NO` (configuration not stated), the results for the inhibition in experiment [1] and in experiment [2] were 80% and 95%, respectively.

For `O=C(NO)C(Cc1cccc(Oc2ccccc2)c1)C(=O)NCc1cccnc1` (configuration not stated), the inhibition in experiment [1] stood at 99%; in experiment [2], 85%.

`NC(C(=O)NO)C(=O)NCCc1ccccn1` (configuration not stated): the inhibition in experiment [1] is -7%; in experiment [2], 22%.

As for `CC(C)CC(C(=O)NO)C(=O)N1CCC2(CCNc3ccccc3O2)CC1` (configuration not stated), the inhibition in experiment [1] amounted to 16%; in experiment [2], 21%.

With `O=C(CC(=O)NCc1cccc(Oc2ccccc2)c1)NO`, the figures for the inhibition in experiment [1] and in experiment [2] were 44% and 55%, respectively.

Regarding `CC(C)CC(C(=O)NO)C(=O)N1CCc2ccccc2C1` (configuration not stated), the inhibition was found to be 74% in experiment [1] and 90% in experiment [2].

Regarding `O=C(NO)C(Cc1ccccc1)C(=O)N1CCC2(CC1)C(=O)NCN2c1ccccc1` (configuration not stated), the inhibition is 40% in experiment [1] and 22% in experiment [2].

As for `CN(Cc1ccccc1)C(=O)C(Cc1cccc(Oc2ccccc2)c1)C(=O)NO` (configuration not stated), the inhibition in experiment [1] amounted to 86%; in experiment [2], 89%.

For `CN(CCCNC(=O)C(Cc1cccc(Oc2ccccc2)c1)C(=O)NO)c1ccccc1` (configuration not stated), the inhibition worked out at 77% in experiment [1] and 83% in experiment [2].

On to `CC(C)CC(C(=O)NO)C(=O)N1CCN(Cc2ccc3c(c2)OCO3)CC1` (configuration not stated), for which the inhibition was 21% in experiment [1] and 19% in experiment [2].

`Cc1ccccc1CNC(=O)C(N)C(=O)NO` (configuration not stated): the inhibition came out at 9% in experiment [1] and 23% in experiment [2].

As for `CC(C)CC(C(=O)NO)C(=O)NCc1cccnc1` (configuration not stated), the values for the inhibition in experiment [1] and in experiment [2] were -4% and 30%, respectively.

In the case of `CC(C)CN(CCCCc1ccccc1)C(=O)C(Cc1ccccc1)C(=O)NO` (configuration not stated), the inhibition in experiment [1] was 45%; in experiment [2] it was 28%.

Take `CC(C)CC(C(=O)NO)C(=O)N[C@H]1CCN(Cc2ccccc2)C1` (some centres not stated): the inhibition in experiment [1] is 58%; in experiment [2], 86%.

Turning to `CC(C)CC(C(=O)NO)C(=O)N(C)Cc1ccccc1` (configuration not stated), the results for the inhibition in experiment [1] and in experiment [2] were 23% and 37%, respectively.

Turning to `NC(C(=O)NO)C(=O)N1CCN(C(c2ccccc2)c2ccccc2)CC1` (configuration not stated), the inhibition is -5% in experiment [1] and 10% in experiment [2].

For `O=C(NO)C(Cc1cccc(Oc2ccccc2)c1)C(=O)NCCc1ccccc1` (configuration not stated), the inhibition in experiment [1] was 98%; in experiment [2], 88%.

On to `O=C(NO)C(Cc1cccc(Oc2ccccc2)c1)C(=O)N1CCC2(CCNc3ccccc3O2)CC1` (configuration not stated), for which the inhibition in experiment [1] stood at 48%; in experiment [2], 81%.

With `NC(C(=O)NO)C(=O)N1CCC(n2c(=O)[nH]c3ccccc32)CC1` (configuration not stated), the results for the inhibition in experiment [1] and in experiment [2] were 12% and 34%, respectively.

Take `O=C(CC(=O)NCCNc1cccc2ccccc12)NO`: the figures for the inhibition in experiment [1] and in experiment [2] were 0% and 14%, respectively.

In the case of `CN(Cc1ccccc1)C(=O)C(N)C(=O)NO` (configuration not stated), the inhibition in experiment [1] is -1%; in experiment [2], 29%.

Consider `O=C(NO)C(Cc1cccc(Oc2ccccc2)c1)C(=O)N[C@H]1CCN(Cc2ccccc2)C1` (some centres not stated), for which the inhibition in experiment [1] was found to be 41%; in experiment [2], 86%.

Regarding `O=C(CC(=O)N1CCC(Cc2ccccc2)CC1)NO`, the inhibition in experiment [1] amounted to 7%; in experiment [2], 23%.

For `O=C(NO)C(Cc1cccc(Oc2ccccc2)c1)C(=O)NCCc1ccccn1` (configuration not stated), the inhibition in experiment [1] came out at 67%; in experiment [2], 85%.

For the molecule `O=C(CC(=O)NCCCCc1ccccc1)NO`, the inhibition in experiment [1] is 19%; in experiment [2], 36%.

In the case of `CC(C)CC(C(=O)NO)C(=O)NCCNc1cccc2ccccc12` (configuration not stated), the inhibition is 42% in experiment [1] and 93% in experiment [2].

As for `CC(C)CC(C(=O)NO)C(=O)N(CCCCc1ccccc1)CC(C)C` (configuration not stated), the inhibition was found to be 42% in experiment [1] and 60% in experiment [2].

As a reminder, the inhibition is the relative decrease from the control value, in per cent.
